Results from ChEMBL document CHEMBL3112473, “Synthesis of a novel series of thiazole-based histone acetyltransferase inhibitors” (Bioorg Med Chem, 2014).
One block for each molecule: values may come before it. Active and inactive are the calls of the source. The rule behind the calls is not given here.

Columns and labels:
[1] = tested on: Saccharomyces cerevisiae; assay: Growth inhibition of Saccharomyces cerevisiae BY4742 harboring rtt109delta mutant at 0.5 mM after 48 hrs; format: functional, organism-based
In short: (§1)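 Spot assay on S. cerevisiae. Wild type (S288c or BY4742) and isogenic HAT deletion strains were used: gcn5Δ, elp3Δ and sas2Δ in S288c; gcn5Δ and rtt109Δ in BY4742. Growth was scored against wild type after 48 h at 28 °C.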

[2] = tested on: Saccharomyces cerevisiae; assay: Reduction of wild type Saccharomyces cerevisiae growth at 0.5 mM after 48 hrs; format: functional, organism-based; in short: as §1
[3] = tested on: Saccharomyces cerevisiae; assay: Reduction of growth of Saccharomyces cerevisiae harboring gcn5delta mutant at 0.5 mM after 48 hrs; format: functional, organism-based; in short: as §1
[4] = tested on: Saccharomyces cerevisiae; assay: Growth inhibition of Saccharomyces cerevisiae S288c harboring gcn5delta mutant at 0.5 mM after 48 hrs; format: functional, organism-based; in short: as §1
[5] = tested on: Saccharomyces cerevisiae; assay: Growth inhibition of Saccharomyces cerevisiae BY4742 harboring gcn5delta mutant at 0.5 mM after 48 hrs; format: functional, organism-based; in short: as §1
[6] = tested on: Saccharomyces cerevisiae; assay: Growth inhibition of Saccharomyces cerevisiae S288c harboring sas2delta mutant at 0.5 mM after 48 hrs; format: functional, organism-based; in short: as §1
[7] = tested on: Saccharomyces cerevisiae; assay: Growth inhibition of Saccharomyces cerevisiae S288c harboring elp3delta mutant at 0.5 mM after 48 hrs; format: functional, organism-based; in short: as §1
[8] = tested on: Saccharomyces cerevisiae; assay: Reduction of wild type Saccharomyces cerevisiae growth at 0.2 mM after 48 hrs; format: functional, organism-based; in short: as §1
[9] = tested on: Saccharomyces cerevisiae; assay: Growth inhibition of Saccharomyces cerevisiae S288c harboring gcn5delta mutant at 0.2 mM after 48 hrs; format: functional, organism-based; in short: as §1
[10] = tested on: Saccharomyces cerevisiae; assay: Growth inhibition of Saccharomyces cerevisiae BY4742 harboring gcn5delta mutant at 0.2 mM after 48 hrs; format: functional, organism-based; in short: as §1
[11] = tested on: Saccharomyces cerevisiae; assay: Reduction of growth of Saccharomyces cerevisiae harboring gcn5delta mutant at 0.2 mM after 48 hrs; format: functional, organism-based; in short: as §1
[12] = tested on: Saccharomyces cerevisiae; assay: Growth inhibition of Saccharomyces cerevisiae S288c harboring sas2delta mutant at 0.75 mM after 48 hrs; format: functional, organism-based; in short: as §1
[13] = tested on: Saccharomyces cerevisiae; assay: Growth inhibition of Saccharomyces cerevisiae S288c harboring gcn5delta mutant at 0.75 mM after 48 hrs; format: functional, organism-based; in short: as §1
[14] = tested on: Saccharomyces cerevisiae; assay: Growth inhibition of Saccharomyces cerevisiae S288c harboring elp3delta mutant at 0.75 mM after 48 hrs; format: functional, organism-based; in short: as §1
[15] = tested on: Saccharomyces cerevisiae; assay: Growth inhibition of Saccharomyces cerevisiae BY4742 harboring gcn5delta mutant at 0.75 mM after 48 hrs; format: functional, organism-based; in short: as §1
[16] = tested on: Saccharomyces cerevisiae; assay: Growth inhibition of Saccharomyces cerevisiae BY4742 harboring rtt109delta mutant at 0.75 mM after 48 hrs; format: functional, organism-based; in short: as §1
[17] = tested on: Saccharomyces cerevisiae; assay: Reduction of wild type Saccharomyces cerevisiae growth at 1 mM after 48 hrs; format: functional, organism-based; in short: as §1
[18] = tested on: Saccharomyces cerevisiae; assay: Reduction of growth of Saccharomyces cerevisiae harboring gcn5delta mutant at 1 mM after 48 hrs; format: functional, organism-based; in short: as §1
[19] = tested on: HeLa; assay: Inhibition of histone acetyltransferase in human HeLa cells assessed as AcH3 and H3AcK18 level after 48 to 72 hrs by Western blotting; format: cell-based
In short: (§2)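 HeLa, U87 and BE-SK-N-BE(2) cells incubated with compound at 50 or 100 µM for 48 or 72 h. Total lysates in 2× Laemmli buffer, boiled 10 min, run on 15% SDS-PAGE and blotted. Probed for acetyl-H3 and H3K18ac, with GAPDH as constitutive control.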

[20] = tested on: U-87MG ATCC; assay: Inhibition of histone acetyltransferase in human U87 cells assessed as AcH3 and H3AcK18 level after 48 to 72 hrs by Western blotting; format: cell-based; in short: as §2
[21] = tested on: Saccharomyces cerevisiae; assay: Growth inhibition of Saccharomyces cerevisiae BY4742 harboring gcn5delta mutant after 48 hrs; format: functional, organism-based; in short: as §1
[22] = Cytotoxicity against human U87 cells assessed as cell viability at 50 to 100 uM after 48 to 72 hrs by trypan blue exclusion assay; format: cell-based; conditions: u-87mg atcc
In short: (§3)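 Trypan blue exclusion on HeLa, U87 glioblastoma and BE-SK-N-BE(2) neuroblastoma cells. Compound added at final 50 and 100 µM and incubated 48 or 72 h at 37 °C, then cells collected and counted. About 1.5 × 10⁵ cells counted per point. Viability given as mean percentage of viable/dead cells relative to untreated controls.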

[23] = biological target: Histone acetyltransferase KAT2B (Homo sapiens) (UniProt Q92831); assay: Inhibition of human recombinant histone acetyltransferase PCAF assessed as acetylation of histone H3 at 0.15 to 0.6 mM
Histone acetyltransferase KAT2B (Homo sapiens), sequence (Q92831 whole entry, looked up, the tested form may be a part): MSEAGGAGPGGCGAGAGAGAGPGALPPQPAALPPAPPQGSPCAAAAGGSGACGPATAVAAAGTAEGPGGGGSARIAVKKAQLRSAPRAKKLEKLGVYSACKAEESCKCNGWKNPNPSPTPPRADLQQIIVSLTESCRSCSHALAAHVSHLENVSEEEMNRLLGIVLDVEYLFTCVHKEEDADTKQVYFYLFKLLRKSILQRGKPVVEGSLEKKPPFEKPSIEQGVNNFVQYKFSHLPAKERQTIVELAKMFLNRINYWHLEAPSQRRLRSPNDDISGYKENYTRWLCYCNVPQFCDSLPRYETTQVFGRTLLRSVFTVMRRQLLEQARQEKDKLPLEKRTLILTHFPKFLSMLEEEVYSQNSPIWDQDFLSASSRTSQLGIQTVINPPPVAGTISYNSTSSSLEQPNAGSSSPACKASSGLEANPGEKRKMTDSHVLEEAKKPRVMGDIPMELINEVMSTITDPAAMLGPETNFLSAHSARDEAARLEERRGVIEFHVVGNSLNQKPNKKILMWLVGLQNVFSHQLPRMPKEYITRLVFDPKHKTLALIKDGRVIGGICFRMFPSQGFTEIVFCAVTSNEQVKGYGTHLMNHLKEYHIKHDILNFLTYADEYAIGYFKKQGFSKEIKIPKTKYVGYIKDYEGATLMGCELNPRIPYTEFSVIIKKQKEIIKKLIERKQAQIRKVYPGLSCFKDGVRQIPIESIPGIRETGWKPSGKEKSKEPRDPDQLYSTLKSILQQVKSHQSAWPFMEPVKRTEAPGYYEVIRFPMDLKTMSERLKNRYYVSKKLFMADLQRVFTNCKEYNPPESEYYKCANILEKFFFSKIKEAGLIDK
In short: (§4)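 Fluorescent in vitro HAT kit assay. Human recombinant HAT catalytic domains (Gcn5, p300, PCAF) were incubated with acetyl-CoA and histone H3 substrate, with inhibitor at 0.15, 0.3 and 0.6 mM. Anacardic acid at 15 µM served as reference. Residual activity measured relative to untreated control. Each reaction run three times, standard errors given.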

[24] = organism: Homo sapiens; assay: Inhibition of histone acetyltransferase in human BE-SK-N-BE(2) cells assessed as AcH3 and H3AcK18 level after 48 to 72 hrs by Western blotting; format: cell-based; in short: as §2
[25] = biological target: Histone acetyltransferase GCN5 (Saccharomyces cerevisiae) (UniProt Q03330); assay: Inhibition of Saccharomyces cerevisiae S288c histone acetyltransferase assessed as acetylation of histone H3 at 0.6 to 0.8 mM by Western blotting
Histone acetyltransferase GCN5 (Saccharomyces cerevisiae), sequence (Q03330 whole entry, looked up): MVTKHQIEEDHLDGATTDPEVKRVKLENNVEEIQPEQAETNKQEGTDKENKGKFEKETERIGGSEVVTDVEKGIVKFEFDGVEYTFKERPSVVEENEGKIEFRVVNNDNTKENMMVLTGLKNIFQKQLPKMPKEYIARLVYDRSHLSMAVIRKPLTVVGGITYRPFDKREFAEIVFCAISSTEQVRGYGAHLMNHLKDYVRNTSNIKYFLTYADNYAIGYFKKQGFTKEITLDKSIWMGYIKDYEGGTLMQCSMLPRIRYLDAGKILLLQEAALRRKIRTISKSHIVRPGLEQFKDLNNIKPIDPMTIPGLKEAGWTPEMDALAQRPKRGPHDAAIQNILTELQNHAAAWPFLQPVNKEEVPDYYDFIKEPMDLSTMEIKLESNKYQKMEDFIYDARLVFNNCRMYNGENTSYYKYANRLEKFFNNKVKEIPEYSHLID

[26] = tested on: Saccharomyces cerevisiae; assay: Growth inhibition of Saccharomyces cerevisiae S288c harboring gcn5delta mutant after 48 hrs; format: functional, organism-based; in short: as §1
[27] = biological target: Histone acetyltransferase p300 (Homo sapiens) (UniProt Q09472); assay: Inhibition of human recombinant histone acetyltransferase p300 assessed as acetylation of histone H3 at 0.6 mM; in short: as §4
Histone acetyltransferase p300 (Homo sapiens), sequence (Q09472 whole entry): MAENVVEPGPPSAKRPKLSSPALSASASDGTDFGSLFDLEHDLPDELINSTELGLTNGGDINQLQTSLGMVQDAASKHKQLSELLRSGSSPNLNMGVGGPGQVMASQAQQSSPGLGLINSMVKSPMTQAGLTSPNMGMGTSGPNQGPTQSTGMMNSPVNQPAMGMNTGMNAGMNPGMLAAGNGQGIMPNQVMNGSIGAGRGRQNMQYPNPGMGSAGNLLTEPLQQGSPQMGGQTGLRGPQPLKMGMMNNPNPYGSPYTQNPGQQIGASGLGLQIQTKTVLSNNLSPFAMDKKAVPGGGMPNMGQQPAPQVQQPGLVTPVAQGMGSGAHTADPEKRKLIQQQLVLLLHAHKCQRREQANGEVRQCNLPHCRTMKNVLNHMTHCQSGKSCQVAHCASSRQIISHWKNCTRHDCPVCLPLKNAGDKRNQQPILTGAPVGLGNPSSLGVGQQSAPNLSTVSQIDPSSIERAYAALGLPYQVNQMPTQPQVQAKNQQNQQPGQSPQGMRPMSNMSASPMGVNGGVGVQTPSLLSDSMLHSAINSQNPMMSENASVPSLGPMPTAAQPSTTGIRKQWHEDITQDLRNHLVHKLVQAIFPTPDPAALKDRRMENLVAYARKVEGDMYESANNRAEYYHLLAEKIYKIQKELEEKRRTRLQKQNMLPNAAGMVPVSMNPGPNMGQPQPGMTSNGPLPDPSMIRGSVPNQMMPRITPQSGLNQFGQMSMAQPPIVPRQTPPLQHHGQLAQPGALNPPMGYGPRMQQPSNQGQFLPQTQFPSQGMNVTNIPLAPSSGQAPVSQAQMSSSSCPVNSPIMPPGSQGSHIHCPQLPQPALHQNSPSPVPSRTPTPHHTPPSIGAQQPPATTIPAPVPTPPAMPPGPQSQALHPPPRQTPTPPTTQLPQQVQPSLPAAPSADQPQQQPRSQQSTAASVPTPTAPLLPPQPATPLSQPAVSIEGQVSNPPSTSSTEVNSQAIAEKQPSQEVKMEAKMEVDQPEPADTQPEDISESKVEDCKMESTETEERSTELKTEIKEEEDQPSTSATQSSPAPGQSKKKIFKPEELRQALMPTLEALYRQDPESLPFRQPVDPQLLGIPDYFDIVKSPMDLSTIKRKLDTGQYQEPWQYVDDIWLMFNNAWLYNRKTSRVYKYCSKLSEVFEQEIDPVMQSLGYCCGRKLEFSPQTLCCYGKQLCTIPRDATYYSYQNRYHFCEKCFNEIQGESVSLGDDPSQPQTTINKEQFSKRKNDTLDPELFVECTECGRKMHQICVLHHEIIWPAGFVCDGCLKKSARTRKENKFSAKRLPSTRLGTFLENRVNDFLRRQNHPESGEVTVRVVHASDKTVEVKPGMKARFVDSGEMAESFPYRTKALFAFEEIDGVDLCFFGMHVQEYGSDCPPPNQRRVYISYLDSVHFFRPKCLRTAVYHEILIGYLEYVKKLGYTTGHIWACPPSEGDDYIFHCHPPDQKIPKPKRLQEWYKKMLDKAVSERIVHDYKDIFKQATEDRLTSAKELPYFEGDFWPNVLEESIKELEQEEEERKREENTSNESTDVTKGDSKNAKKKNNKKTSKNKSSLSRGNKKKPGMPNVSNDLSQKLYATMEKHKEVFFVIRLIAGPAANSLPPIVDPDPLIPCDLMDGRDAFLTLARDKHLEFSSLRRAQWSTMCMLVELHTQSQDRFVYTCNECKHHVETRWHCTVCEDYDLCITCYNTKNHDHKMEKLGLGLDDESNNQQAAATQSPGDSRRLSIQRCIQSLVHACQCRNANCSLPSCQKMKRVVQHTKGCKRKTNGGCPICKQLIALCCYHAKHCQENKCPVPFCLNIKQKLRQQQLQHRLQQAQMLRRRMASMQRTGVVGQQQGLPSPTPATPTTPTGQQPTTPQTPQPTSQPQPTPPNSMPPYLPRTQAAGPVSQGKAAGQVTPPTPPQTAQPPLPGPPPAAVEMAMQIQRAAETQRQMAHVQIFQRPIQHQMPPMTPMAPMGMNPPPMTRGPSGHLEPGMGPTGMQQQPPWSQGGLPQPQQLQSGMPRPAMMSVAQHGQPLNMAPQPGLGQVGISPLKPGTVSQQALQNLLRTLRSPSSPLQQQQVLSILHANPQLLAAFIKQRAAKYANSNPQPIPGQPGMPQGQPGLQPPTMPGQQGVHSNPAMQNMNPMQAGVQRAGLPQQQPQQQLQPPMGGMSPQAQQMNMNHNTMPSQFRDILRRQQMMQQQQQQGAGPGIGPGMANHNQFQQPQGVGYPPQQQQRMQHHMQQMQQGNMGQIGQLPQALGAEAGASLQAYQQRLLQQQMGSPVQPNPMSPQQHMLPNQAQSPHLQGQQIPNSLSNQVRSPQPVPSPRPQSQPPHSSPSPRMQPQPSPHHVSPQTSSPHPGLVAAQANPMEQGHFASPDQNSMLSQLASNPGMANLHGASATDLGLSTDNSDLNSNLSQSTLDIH

[28] = tested on: HeLa; assay: Inhibition of histone acetyltransferase in human HeLa cells assessed as AcH3 and H3AcK18 level after 72 hrs by Western blotting; format: cell-based; in short: as §2
[29] = organism: Homo sapiens; assay: Inhibition of histone acetyltransferase in human BE-SK-N-BE(2) cells assessed as AcH3 and H3AcK18 level after 72 hrs by Western blotting; format: cell-based; in short: as §2
[30] = biological target: T1, Histone acetyltransferase SAS2 (Saccharomyces cerevisiae (strain ATCC 204508 / S288c) (Baker's yeast)) (UniProt P40963); assay: Inhibition of Saccharomyces cerevisiae S288c histone acetyltransferase assessed as acetylation of histone H4 at 0.6 to 0.8 mM by Western blotting
T1 sequence (whole entry): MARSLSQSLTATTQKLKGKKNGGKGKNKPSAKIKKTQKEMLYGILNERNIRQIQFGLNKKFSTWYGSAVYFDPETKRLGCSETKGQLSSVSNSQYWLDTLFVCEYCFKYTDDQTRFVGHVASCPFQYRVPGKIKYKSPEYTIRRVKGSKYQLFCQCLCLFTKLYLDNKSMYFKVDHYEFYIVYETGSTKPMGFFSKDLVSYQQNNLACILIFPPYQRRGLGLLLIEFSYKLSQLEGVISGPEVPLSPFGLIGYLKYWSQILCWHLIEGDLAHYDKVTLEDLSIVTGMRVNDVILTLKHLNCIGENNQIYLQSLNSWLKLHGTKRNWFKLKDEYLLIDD
In short: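 S288c wild-type yeast grown at 28 °C in YPD with 1% DMSO, plus compound at 0.6 or 0.8 mM. Total protein extracts boiled in Laemmli buffer, run on 15% SDS-PAGE and blotted. Probed for pan-acetylated H3 and H4, with unmodified H3 and ADA2 as loading standards. Acetylation normalized to ADA2. Triplicate experiments, SD reported.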

[31] = tested on: HeLa; assay: Cytotoxicity against human HeLa cells assessed as cell viability at 50 to 100 uM after 48 to 72 hrs by trypan blue exclusion assay; format: cell-based; in short: as §3
[32] = tested on: U-87MG ATCC; assay: Inhibition of histone acetyltransferase in human U87 cells assessed as AcH3 and H3AcK18 level after 72 hrs by Western blotting; format: cell-based; in short: as §2
[33] = Cytotoxicity against human BE-SK-N-BE(2) cells assessed as cell viability at 100 uM after 48 to 72 hrs by trypan blue exclusion assay; format: cell-based; conditions: read-out: Activity; in short: as §3

Compound: Clc1ccc(-c2csc(NN=C3CCCC3)n2)cc1
growth inhibition (GI) [1]: inactive
Activity [2]: Active
Activity [3]: Active
growth inhibition (GI) [4]: Active
growth inhibition (GI) [5]: Active
growth inhibition (GI) [6]: inactive
growth inhibition (GI) [7]: inactive

Compound: CC/C(C)=N/Nc1nc(-c2ccc(Cl)cc2)cs1
Activity [8]: Active
growth inhibition (GI) [9]: Active
growth inhibition (GI) [10]: Active
Activity [11]: Active

Compound: CCC(CC)=NNc1nc(-c2ccc(Cl)cc2)cs1
Activity [8]: Active
growth inhibition (GI) [9]: Active
growth inhibition (GI) [10]: Active
Activity [11]: Active

Compound: COc1cc(/C=C/C(=O)CC(=O)/C=C/c2ccc(O)c(OC)c2)ccc1O
growth inhibition (GI) [12]: inactive
growth inhibition (GI) [13]: Active
growth inhibition (GI) [14]: inactive
growth inhibition (GI) [15]: Active
growth inhibition (GI) [16]: inactive

Compound: C/C(=N/Nc1nc(-c2ccc(Cl)cc2)cs1)c1ccccn1
Activity [17]: Active
Activity [18]: Active

inhibition [23]: inactive
inhibition [25]: 50%
inhibition [27]: Active
inhibition [30]: inactive
Compound: CC(C)=NNc1nc(-c2ccc(Cl)cc2)cs1
Activity [8]: Active
inhibition [19]: Dose-dependent effect
inhibition [20]: Dose-dependent effect
growth inhibition (GI) [21]: Dose-dependent effect
growth inhibition (GI) [9]: Active
Activity [22]: Non-toxic
growth inhibition (GI) [10]: Active
inhibition [24]: Dose-dependent effect
growth inhibition (GI) [26]: Dose-dependent effect
inhibition [28]: Active
Activity [11]: Active
inhibition [29]: Active
Activity [31]: Non-toxic
inhibition [32]: Active
viability at 100 µM [33]: 30%
